The source of these data is ChEMBL document CHEMBL1141858, “Lichen metabolites. 2. Antiproliferative and cytotoxic activity of gyrophoric, usnic, and diffractaic acid on human keratinocyte growth” (J Nat Prod, 1999).

Test [1] has as its system HaCaT. In words: Antiproliferative activity against human HaCaT cells. The class given is functional, cell-based. An outline of the steps:
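HaCaT keratinocytes were seeded at 2.5 × 10^4 per well in DMEM and grown 24 h. Cells were trypsinized (0.5% trypsin, 0.2% EDTA, 20 min, 37 °C) and counted by phase contrast microscopy. Inhibition was taken relative to vehicle (n = 3). IC50 was interpolated from a log concentration-response using ≥4 concentrations.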

Test [2] concerns HaCaT. Put plainly: Growth inhibition of human HaCaT cells assessed as lactate dehydrogenase release at 2 uM after 4 hrs by UV method. The class given is functional. An outline of the steps:
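HaCaT cells were exposed to compound at 2 µM for 4 h at 37 °C. Extracellular LDH activity in the medium was measured by the UV method with pyruvate and NADH. Values were compared against vehicle controls (n = 3).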

For the compound `CC(=O)C1=C(O)C=C2Oc3c(C(C)=O)c(O)c(C)c(O)c3[C@@]2(C)C1=O` [(+)-USNIC ACID], the IC50 in the test on HaCaT [1] was found to be 2100 nM. The Activity in the test on HaCaT [2] amounted to 168 mU/mL.

As to `O=C1c2c(O)cccc2Cc2cccc(O)c21` [ANTHRALIN], the IC50 in the test with HaCaT [1] was determined as 700 nM. For the same compound, in the test on HaCaT [2], the Activity was 294 mU/mL.

Take `COC(=O)c1c(C)cc(OC(=O)c2c(C)cc(O)c(C=O)c2O)c(C)c1O` [ATRANORIN]: the concentration for half-maximal inhibition (IC50) in the test on HaCaT [1] was greater than 5000 nM.

The compound `COC(=O)c1c(C)cc(O)c(C)c1O` [ATRARIC ACID] returned an IC50 in the test with HaCaT [1] greater than 5000 nM.

In turn, `COc1cc(C)c(C(=O)Oc2cc(C)c(C(=O)O)c(O)c2C)c(OC)c1C` [DIFFRACTAIC ACID] registered an IC50 in the test with HaCaT [1] of 2600 nM. Besides, the Activity in the test on HaCaT [2] was determined as 136 mU/mL.

For `CCOC(=O)c1c(C)cc(O)c(C=O)c1O` [ETHYL HEMATOMMATE], the IC50 with HaCaT [1] is greater than 5000 nM.

In the test on HaCaT [1], `Cc1cc(OC(=O)c2c(C)cc(OC(=O)c3c(C)cc(O)cc3O)cc2O)cc(O)c1C(=O)O` [GYROPHORIC ACID] yielded an IC50 of 1700 nM. Besides, in the test on HaCaT [2], the Activity stood at 138 mU/mL.

With `C=C1C(=O)O[C@@H](CCCCCCCCCCCCC)[C@@H]1C(=O)O` [PROTOLICHESTERINIC ACID], the IC50 with HaCaT [1] is greater than 5000 nM.
